Hits are enriched below; roughly 4.8% of the tested compounds scored in any of these assays.
Mdm2-MdmX inh = disrupts the human Mdm2-MdmX interaction; AID 485346; 3% of 330,000 active; O15151+Q00987; inhibition, % at 8 µM; SaOS-2 split-luciferase Mdm2/MdmX complementation, luminescence;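 active = inhibition of at least 50% at 8 µM in the primary screen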
Target sequence (O15151 whole entry, looked up): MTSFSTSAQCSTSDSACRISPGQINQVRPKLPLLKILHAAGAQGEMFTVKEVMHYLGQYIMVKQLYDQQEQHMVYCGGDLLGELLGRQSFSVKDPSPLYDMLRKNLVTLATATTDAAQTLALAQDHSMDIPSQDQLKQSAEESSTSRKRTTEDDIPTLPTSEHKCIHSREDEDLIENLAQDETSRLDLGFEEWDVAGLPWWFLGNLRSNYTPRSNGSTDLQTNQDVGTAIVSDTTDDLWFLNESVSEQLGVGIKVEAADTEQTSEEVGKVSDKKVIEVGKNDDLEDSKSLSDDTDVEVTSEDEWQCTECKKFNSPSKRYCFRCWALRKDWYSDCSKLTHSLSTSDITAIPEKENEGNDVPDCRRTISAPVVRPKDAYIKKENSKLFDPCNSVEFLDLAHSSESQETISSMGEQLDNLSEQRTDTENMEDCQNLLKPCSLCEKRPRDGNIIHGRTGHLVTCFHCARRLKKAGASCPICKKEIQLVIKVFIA
Target sequence (Q00987 whole entry, looked up): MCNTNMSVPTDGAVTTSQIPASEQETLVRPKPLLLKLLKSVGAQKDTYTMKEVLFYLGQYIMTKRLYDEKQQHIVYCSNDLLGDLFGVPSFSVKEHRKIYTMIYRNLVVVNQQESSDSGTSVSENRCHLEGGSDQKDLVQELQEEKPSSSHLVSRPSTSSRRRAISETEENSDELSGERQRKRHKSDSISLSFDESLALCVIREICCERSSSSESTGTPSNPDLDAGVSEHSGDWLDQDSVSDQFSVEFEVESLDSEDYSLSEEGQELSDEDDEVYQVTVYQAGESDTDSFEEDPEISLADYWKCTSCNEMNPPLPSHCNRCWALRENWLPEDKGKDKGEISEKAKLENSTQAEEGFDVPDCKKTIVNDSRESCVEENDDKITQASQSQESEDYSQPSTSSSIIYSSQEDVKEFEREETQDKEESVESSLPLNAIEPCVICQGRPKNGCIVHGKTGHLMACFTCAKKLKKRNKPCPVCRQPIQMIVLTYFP
UPR XBP1 act = adaptive UPR (XBP1) activation; CHO-XBP1 luciferase reporter, IRE1-XBP1 UPR activation, luminescence; percent of tunicamycin response, DMSO as zero; 0.33% of 330,000 active; activation, % at 20 µM; AID 463104;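 active = versus positive control, 20 µM dose yields 30% or more activation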;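 note: 100% = tunicamycin at 10 µg/mL and 0% = DMSO only wells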
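Material: CHO-XBP1 cells stably carrying IRE1-XBP1-driven luciferase reporter | Medium: F12 with 10% serum | Compound dosing: 20 µM single concentration, DMSO 1% | Incubation: Overnight seeding at 37 °C, 6 h compound treatment at 37 °C | Detection: Steady-Glo luminescence read | Read-out basis: % activation of reporter signal versus tunicamycin and DMSO controls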
Beta cell apopt = beta cell apoptosis inhibition. AID 435005. 0.8% of 300,000 active. INS-1E cytokine-induced death, ATP luminescence, 48 h; percent of positive-control rescue, neutral wells zero. protection from apoptosis, % (concentration not given with the values);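 active = Every replicate reaches about 75%, or at least half do and their mean reaches it too, limit read from the data; inconclusive = At least half of replicates reach the limit but their mean does not; inactive = Under half of replicates reach the limit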;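 note: 0% = cytokine-treated negative control wells and 100% = positive control rescue; higher means more ATP so stronger rescue from cytokine killing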
CHOP UPR activ = activators of apoptotic arm of unfolded protein response (CHOP); CHO-CHOP luciferase reporter, UPR activation, luminescence; percent of tunicamycin response over DMSO baseline; activation, % at 10 µM; 0.34% of 330,000 active;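 active = at 10 µM dose, activation of 40% or more, normalized to positive control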;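 note: 100% = tunicamycin at 10 µg/mL and 0% = DMSO alone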
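System: CHO CHOP reporter cells. Amount: 500 cells per well. Buffer or medium: F12 medium, 10% FBS. Compound dosing: one dose, 10 µM in 0.5% DMSO. Incubation: 6 h compound exposure at 37 °C after overnight seeding. Technique: Steady-Glo luciferase luminescence. Benchmarks: tunicamycin and DMSO controls.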
CSC inhib = blocks cancer stem cells. inhibition, % at 7.5 µM. AID 2717. cancer stem cell-like cells viability, luminescence. 1.1% of 300,000 active; in the data active = inhibition above about 75%; inconclusive = no clear call, values can overlap the other calls; tested in HMLE shEcad cells
SKKanGAS inh = inhibitors of SKKanGAS S. pyogenes growth in kanamycin (SK-promoter or general growth effect) | inhibition, % at 7.5 µM | BacTiter-Glo, 6 h | 1.3% of 300,000 active;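 active = mean replicate score, as percent of positive control median, at least 50; inconclusive = mean below 50 but one replicate at or above 50; inactive = mean and every replicate below 50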;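 note: strain carries kanamycin resistance gene driven by streptokinase promoter and grows in 40 µg/ml kanamycin; loss of luminescence reflects streptokinase promoter inhibition or plain growth inhibition; 0% = median of DMSO wells and 100% = positive control at its reference dose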
* hit, by the source's call; ? = inconclusive; · = no result shown.

SMILES	Mdm2-MdmX inh	UPR XBP1 act	Beta cell apopt	CHOP UPR activ	CSC inhib	SKKanGAS inh
CC(=O)Nc1ccc(-c2csc(Nc3ccccn3)n2)cc1	-292.9	1.4	5.2	6.8	-7.1	-17.1
CCN1CCN(C(CNS(=O)(=O)c2ccccc2)c2ccccc2)CC1 (stereo not given)	-1.5	-2.4	-4.2	1.1	6.4	3.5
O=C(NC1CC1)C1CC(=O)N(c2cccc(Cl)c2Cl)C1 (stereo not given)	-3.4	-0.4	-0.9	1.2	-7.8	2.3
COc1cccc(C(=O)Oc2ccccc2/C=C\C(=O)c2cc3ccccc3o2)c1	·	·	·	·	·	-5.6
Oc1c(Cl)cc(Cl)cc1/C=N/NC(=S)NC1CC2C=CC1C2 (stereo not given)	37.2	7.8	·	1.2	100.2*	110.9*
FC(F)(F)c1cccc(NC(=S)NNC(=S)Nc2cccc(C(F)(F)F)c2)c1	43.7	-0.2	96.8*	3.9	110.5*	100.8*
CC[C@H](C)[C@@H](C(=O)NCCCCCCCCCCC(=O)N1CCN(C(=O)OC(C)(C)C)CC1)n1cc(CCCCCNC(=O)OC(C)(C)C)nn1	17.2	-3.8	100.8*	-1.6	-5.1	·
CCCc1cc(=O)[nH]c(SCC(=O)Nc2sc(C(N)=O)c(C)c2C(=O)OCCOC)n1	17.5	2.1	1.0	0.6	93.6*	·
CCCCCCCCCCCC1=C(O)C(=O)C=C(O)C1=O	·	·	-2.6	·	-8.6	101.9*
Cc1ccc(S(=O)(=O)/N=C2/C=C(Sc3ncn[nH]3)C(=O)c3ccccc32)cc1	·	·	97.8*	·	106.7*	·
Cc1cccc2sc(NC(=O)C3c4ccccc4Oc4ccccc43)nc12	35.5	-0.2	46.2	-1.4	126.0*	29.9
Cc1[nH]c2ccccc2c1/C=N/Nc1ccc([N+](=O)[O-])cc1S(=O)(=O)Nc1ccc(Cl)cc1	15.1	2.4	·	-1.0	16.1	101.9*
O=C(O)COc1ccccc1C=NNc1ccc([N+](=O)[O-])cc1S(=O)(=O)Nc1ccc(Cl)cc1	12.4	-0.5	-8.4	-0.3	16.7	·
COCCCN(C(=O)C(C)Oc1ccc(Br)cc1)c1c(N)n(Cc2ccccc2)c(=O)[nH]c1=O (stereo not given)	23.2	-1.5	-1.8	-0.1	-2.2	-3.1
O=C(CN1C(=O)NC2(CCCC2)C1=O)NNC(=O)c1ccc(Br)cc1	7.7	-1.8	-6.7	-0.6	-5.3	-2.5
Cc1ccc2c(c1)C(=O)C(=O)N2CC1COc2ccccc2O1 (stereo not given)	35.2	13.3	1.3	1.0	12.4	1.1
CC(C)C(NC(=O)c1ccccc1)c1nnc(SCC(=O)NC2CCCC2)n1C (stereo not given)	-38.6	3.4	1.2	0.0	-20.4	-0.4
CCCCOc1ccc(S(=O)(=O)N2CCN(c3ccc(N4CCN(CC)CC4)nn3)CC2)cc1	34.2	2.3	·	1.8	94.7*	-13.3
Cc1n[nH]c(C)c1CCCCOc1ccccc1F	22.9	-1.2	-9.6	1.3	3.4	68.0*
Cc1ccccc1N1CCN(c2ccc(NC(=O)C3CCCCC3C(=O)O)cc2)CC1 (stereo not given)	-0.3	-0.4	-7.8	1.8	78.6*	1.6
O=[n+]1c2c(n([O-])c3cc(F)c(N4CCCC4)cc31)CCCC2	-4.2	4.9	-3.1	2.1	6.4	3.9
Cc1ccc(C)c(OCC(=O)Nc2ccc(C(=O)O)cc2NC(=O)COc2cc(C)ccc2C)c1	26.6	-5.0	4.1	1.1	11.9	13.5
COc1ccc2sc(-c3ccccc3OC)c(-c3ccc(O)cc3)c2c1	22.2	-0.3	-0.6	-2.1	108.5*	·
O=C(CCCN1C(=O)/C(=C\c2ccccc2)SC1=S)Nc1ccc(O)cc1C(=O)O	0.2	0.7	0.0	0.7	16.8	2.9
COc1ccc(OC)c(C(=O)NC2CC(C)(C)Cc3c2cnn3-c2ccccc2)c1 (stereo not given)	49.7	-2.5	·	3.3	·	-3.0
SMILES	Mdm2-MdmX inh	UPR XBP1 act	Beta cell apopt	CHOP UPR activ	CSC inhib	SKKanGAS inh
CCC(=O)Nc1nonc1-c1nc2ccccc2n1N(C(=O)CC)C(=O)CC	25.5	2.5	1.7	1.1	10.8	-1.4
CC1(C)CN(c2ccccc2)N(C(=O)c2ccc(F)cc2)C1=O	-2.8	-0.4	-11.5	-1.1	91.7*	-0.9
CCOc1ccc(-c2nnn(CC(=O)Nc3cc(OC)cc(OC)c3)n2)cc1OCC	13.3	-2.1	1.8	-1.1	0.4	7.4
CCN(Cc1ccc(Cl)s1)C(=O)c1cccc(OCc2c(C)noc2C)c1	19.6	-2.5	8.6	-0.3	0.9	·
COc1ccc(C(=O)N2CCc3c([nH]c4ccccc34)C2C(F)(F)F)cc1 (stereo not given)	25.7	-2.9	-1.0	1.6	1.3	51.6*
O=C(Nc1cc(-c2ccccc2)[nH]n1)c1ccc(Cl)cc1	1.2	4.0	-0.8	9.3	60.0	75.0*
Cc1cc(F)ccc1S(=O)(=O)NCC(c1cccnc1)N1CCc2ccccc21 (stereo not given)	19.4	-5.5	-2.7	0.5	-8.2	-3.2
Cc1ccc(S(=O)(=O)N2CCC[C@H]2C(=O)OCC(=O)Nc2ccc3c(c2)OCO3)cc1	-19.8	-2.6	-4.9	-0.4	-3.2	·
CCc1ccccc1Nc1nn2c(=O)c3ccc(C(=O)NCc4ccccn4)cc3nc2s1	30.1	-1.3	8.8	4.6	83.3*	30.2
O=C(Nc1ccc(Cl)c(Cl)c1)Oc1ccc(NC(=O)c2ccco2)cc1	33.5	0.8	53.5	-1.3	·	71.7*
COc1ccc(OC)c(CCNC(=O)CCCC(=O)n2ncc3cc(C)ccc32)c1	15.0	2.6	-0.5	2.4	0.5	-3.7
O=C(/C=C/c1ccc2c(c1)OCO2)NCCSCc1cccc(Cl)c1	15.5	2.7	-0.5	-0.2	102.2*	-6.0
Fc1ccc(-n2nnc(-c3ncc[nH]3)n2)cc1	-6.7	1.0	0.1	5.3	-6.2	-1.4
COc1ccc(CCn2c(SCC(=O)Nc3cc(C)on3)nc3ccsc3c2=O)cc1OC	15.4	6.7	·	3.0	-9.6	·
Cc1nn2c(COc3ccc(NC(=O)c4ccccc4)cc3)nnc2c2ccccc12	20.7	7.8	10.5	-0.2	-0.7	94.0*
O=c1cc(-c2ccc(O)c(-c3c(O)cc(O)c4c(=O)cc(-c5ccc(O)cc5)oc34)c2)oc2cc(O)cc(O)c12	18.5	-0.1	-2.4	0.1	15.6	61.9*
Fc1ccc(N2CCN(Cc3c[nH]c4ccccc34)CC2)cc1	9.1	2.1	91.1*	0.3	-2.8	-5.8
CCCOc1ccc(CSCCNC(=S)Nc2ccccc2)cc1	6.8	-0.6	9.2	1.2	76.7*	2.2
Cc1ccc(C)c(NC(=O)c2cc(-c3ccccc3)nn2-c2ccccc2)c1	15.8	-4.0	-2.7	-0.6	89.4*	-9.1
CCCc1ccc(Oc2c(-c3ccc(O)c(C)c3O)n[nH]c2C)cc1	13.0	5.2	4.7	2.2	100.1*	95.3*
Cc1nc(Nc2ccc(C(=O)O)cc2)nc(Nc2ccc(C(=O)O)cc2)c1[N+](=O)[O-]	-2.9	-3.6	-6.9	-1.2	-8.9	32.4
CC1CN(S(=O)(=O)c2cccc(C(=O)Nc3ccccc3N3CCCC3)c2)CC(C)O1 (stereo not given)	24.7	-0.8	7.0	2.0	1.0	-11.2
CC(C)Oc1cccc(C(=O)NC(=S)N2CCN(c3ccc(C(F)(F)F)cc3[N+](=O)[O-])CC2)c1	46.1	3.5	6.2	1.9	24.1	97.3*
Cc1cc(NC(=O)/C=C/c2ccc(Cl)cc2)no1	-11.8	1.9	2.0	9.9	78.1*	-1.8
